Compound activity (PubChem)
procasp3 activ = activators of human procaspase-3 D3A mutant, primary screen, biochemical, absorbance, PC-3 D3A mutant, single concentration; Caspase-3 (Homo sapiens), P42574; recombinant procaspase-3 D3A, Ac-DEVD-pNA absorbance 405 nm; activation, % at 8.5 µM; actives 0.11% (n = 330,000); AID 463141, 2010;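 active means activation above the mean of all tested compounds plus 3 SD, cut at about 21% in these data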
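assay system = Procaspase-3 D3A mutant | signal = absorbance at 405 nm, 0 and 120 min | times = 1 h preincubation plus 2 h reaction at 25 °C | repeats = single replicate | read-out = % activation between DMSO and enzyme-spiked controls | medium = Zinc-free HEPES saline buffer with Triton X-100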
aDG glyco up = activators of alpha-DG glycosylation, primary screen, uHTS, Pro5-aDG cells, AlphaScreen; alpha-DG glycosylation AlphaScreen (IIH6); 0% Pro5, 100% B10-LARGE cell signal; activation, % at 10 µM; actives 0.22% (n = 360,000);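 active means activation of at least 8% versus controls, or a plate z-score of at least 8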;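 further: Pro5 are CHO cells carrying HIG-tagged alpha-DG that lacks glycosylation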
NR3A LBD binder = binders of NR3A ligand-binding domain, primary screen, biophysical, differential scanning fluorimetry, uHTS. Glutamate receptor ionotropic, NMDA 3A (GRIN3A) ligand-binding domain. NR3A LBD differential scanning fluorimetry, Tm shift; 0% = protein alone, 100% = glycine-bound protein. Tm shift relative to glycine control, % at 25 µM. actives 2.5% (n = 340,000). AID 1259313, 2017;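 active means melting temperature shift of at least 10% of the positive control shift, at one fixed dose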
MPTP block = mitochondrial permeability transition pore inhibitors, primary screen, biochemical, isolated mouse mitochondria, absorbance. Ca2+ swelling absorbance, 30 min. inhibition, % at 10 µM. actives 1.4% (n = 360,000). AID 602449, 2012;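 active means inhibition of 50% or more, scaled per plate between neutral and stimulator controls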
proCasp7 act = procaspase-7 activators, primary screen, counter-screen for procaspase-3 activator project, biochemical, absorbance, HTS, human. Caspase-7 (Homo sapiens), P55210. activation, % at 8.5 µM. actives 0.093% (n = 330,000). recombinant procaspase-7, Ac-DEVD-pNA absorbance 405 nm; D23A/D198A/D206A triple mutant, cannot self-cleave; scale: DMSO 0, 5 µM enzyme 100;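 active means percent activation above the screen-wide mean plus 3 SD, cut at about 25% in these data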
Target sequence (P55210 whole entry D23A/D198A/D206A): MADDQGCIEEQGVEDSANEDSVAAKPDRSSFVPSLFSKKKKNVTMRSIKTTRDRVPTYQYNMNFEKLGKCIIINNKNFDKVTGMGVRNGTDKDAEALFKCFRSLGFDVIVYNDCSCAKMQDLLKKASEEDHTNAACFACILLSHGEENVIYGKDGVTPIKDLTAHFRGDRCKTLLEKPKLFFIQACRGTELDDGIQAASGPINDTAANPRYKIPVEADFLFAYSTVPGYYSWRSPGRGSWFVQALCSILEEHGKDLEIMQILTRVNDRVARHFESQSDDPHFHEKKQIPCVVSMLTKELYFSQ
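signal = Epi-absorbance of released pNA at 405 nm, two timepoints | assay system = Uncleavable procaspase-7 mutant enzyme | reagent = Ac-DEVD-pNA substrate, 400 µM as added | times = 1 h enzyme–compound preincubation and 2 h substrate reaction, both 25 °C | benchmarks = low DMSO alone, high DMSO plus 5 µM PC-7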
MPTP counter = fluorescence retest of MPTP screen hits in isolated mitochondria, single concentration; AID 624504, 2012; membrane potential, Rhodamine 123 fluorescence; shares compounds with MPTP block; inhibition, % at 10 µM; actives 78% (n = 5,000); in the data active means inhibition above about 22%
MPTP swell DR = mitochondrial permeability transition pore inhibitors, dose response, biochemical, absorbance, uHTS hits. shares compounds with MPTP block. isolated mitochondria swelling. IC50, µM. actives 58% (n = 780); in the data active means IC50 below about 20 µM
MPTP cs DR = fluorescent counter-screen in isolated mitochondria, dose response, counter-screen for MPTP inhibitor project, biochemical, fluorescence, uHTS hits. shares compounds with MPTP block. isolated mitochondria counterscreen, fluorescence read-out. IC50, µM. actives 49% (n = 780). AID 651564, 2012; in the data active means IC50 below about 80 µM
Numbers stand for hits; – = inactive; · = no result given. This is a sample that favours compounds with a hit; in the whole collection about 3.7% have one here.

SMILES	procasp3 activ	aDG glyco up	NR3A LBD binder	MPTP block	proCasp7 act	MPTP counter	others
O=C(Nc1ccc(Oc2ccccc2)cc1)C1CCN(c2c3c(nc4ncnn24)CCC3)CC1	–	–	–	67.4	–	76.2
OCCN1CCN(CCCN2c3ccccc3Sc3ccc(C(F)(F)F)cc32)CC1	–	–	–	86	–	–
CCCOc1ccc(S(=O)(=O)NNC(=O)c2cc3ccccc3o2)cc1	–	–	–	66.1	–	31.4
Cc1ccc(O)c(-c2cc(C(F)(F)F)[nH]n2)c1	–	–	–	63	–	67
COc1cccc(NC(=S)NC(Cc2ccccc2)c2ccccc2)c1 (configuration not stated)	·	–	·	57.1	·	89.7
COc1ccc(N(CC(=O)NC(C)(C)C)S(=O)(=O)c2ccccc2)cc1OC	–	–	–	–	–	·
CN1CCCN(C(c2ccccc2)c2ccc(Cl)cc2)CC1 (configuration not stated)	–	–	–	99.2	–	–
C[N+](=O)C1C(=O)Nc2ccccc21 (configuration not stated)	·	–	·	–	·	·
CCOC(=O)c1ccc(NC(=O)CCc2nc(-c3ccccc3)no2)cc1	–	–	–	62.4	–	69.3
Cc1ccccc1Nc1ccc([N+](=O)[O-])cn1	·	–	–	–	·	·
COC(=O)c1ccccc1OCCCOc1ccc(C=O)cc1OC	–	–	–	57.5	–	–	MPTP swell DR=11.4;MPTP cs DR=–
Cc1c(C(=O)N(C)Cc2ccc(F)cc2)sc(=O)n1Cc1ccccc1C#N	·	–	·	–	·	·
O=C(Nc1nc(-c2cc(Cl)sc2Cl)cs1)c1ccc(Br)s1	–	–	–	103.7	–	–
COCCCNCCCCOc1ccc(Br)cc1C	–	–	–	63.3	–	–	MPTP swell DR=8.65;MPTP cs DR=–
O=C(O)c1ccccc1S(=O)(=O)NCC(O)COC1CCCCC1 (configuration not stated)	–	–	–	–	–	·
O=C(NC(=S)Nc1ccc(Br)c(Cl)c1)C1CC1	·	–	–	–	·	·
CC(Cl)=CCn1c(NCCc2ccccc2)nc2c1c(=O)n(C)c(=O)n2C	·	–	·	71	·	76
Cc1cccc(NC(=S)N/N=C/c2ccc(Cl)c([N+](=O)[O-])c2)c1	–	–	–	–	–	·
COc1ccc(C[C@H]2CN3C(=NC[C@@H]3C(C)C)N2CCNC(=O)c2ccc(C)c(Br)c2)cc1	–	–	–	68.8	–	–
COc1ccc(-c2nc(-c3ccc4c(c3)OCO4)[nH]c2-c2ccc(OC)cc2)cc1	–	–	–	69	–	69
CCOC(=O)C1=C(C)NC(C)=C(C(=O)OCC)C1C(=O)OCC(=O)Nc1ccc(NC(C)=O)cc1	·	–	·	–	·	·
COc1ccc(/C=N/Nc2snc(SC)c2C#N)cc1OC	–	–	–	–	–	·
CCC/C(C(=O)NCCO)=C1/c2ccccc2C(=O)N1c1ccccc1	–	–	–	–	–	·
CCOC(=O)C1CC(c2ccccc2)=NN1c1ccccc1 (configuration not stated)	·	–	·	–	·	·
